Experimental data pooled from the literature.
Each line is one published result; the experiments were not run side by side.
Target: Homeodomain-interacting protein kinase 3 (HIPK3, Homo sapiens, UniProt Q9H422)

SMILES	assay	setting	endpoint	value
COc1cc2ncnc(Nc3ccc(F)c(Cl)c3)c2cc1OCCCN1CCOCC1	cell-free assay	0.5 µM	remaining signal	103%
FC(F)(F)Oc1cccc(-c2cnc3ccc(-c4ccncc4)nn23)c1	enzyme activity, inhibitor, radiometric	1 µM	activity vs control	44%
N#Cc1cccc(Nc2nc3cc(C(=O)O)ccc3c3cncnc23)c1	enzyme activity, inhibitor, radiometric	1 µM	remaining activity	8%
N#CCCc1ccc2c(c1)-c1[nH]c3ccc([N+](=O)[O-])cc3c1CC(=O)N2	cell-free assay	0.5 µM	remaining signal	104%
N#Cc1ccc(Nc2ccc3[nH]c(=O)[nH]c3c2)c(Cl)c1	cell-free assay, competition with immobilised ligand	1 µM	remaining binding	94%
O=C(O)c1ccc2c(c1)nc(NCc1ccccc1)c1ccncc12	enzyme activity, inhibitor, radiometric	1 µM	remaining activity	68%
CCN(CC)CCNC(=O)c1c(C)[nH]c(/C=C2\C(=O)Nc3ccc(F)cc32)c1C	enzyme activity, inhibitor	10 µM	inhibition	82%
Cc1ccc(NC(=O)c2ccc(C)c(C(F)(F)F)c2)cc1C#Cc1nn(C2CCC(O)CC2)c2ncnc(N)c12 (stereo not drawn)	cell-free assay	10 µM	remaining signal	81%
COc1cc2ncnc(Nc3ccc(Oc4ccccc4)cc3C)c2cc1OC	enzyme activity, inhibitor	1 µM	inhibition	3%
O=C(O)c1ccc2c(c1)nc(Nc1ccc(Cl)cc1)c1ccncc12	enzyme activity, inhibitor, radiometric	1 µM	remaining activity	9%
Cc1noc([C@H]2C[C@@H](c3ccc(C(F)(F)F)cc3)CN(C(=O)N3CCS(=O)(=O)C3)C2)n1	cell-free assay, competition with immobilised ligand	1 µM	remaining binding	96%
N#Cc1cccc(Nc2nc3cc(C(=O)O)ccc3c3cnccc23)c1	enzyme activity, inhibitor, radiometric	1 µM	remaining activity	13%
CN([C@@H]1CCc2c(CC(=O)O)c3ccccc3n2C1)S(=O)(=O)c1ccc(F)cc1	cell-free assay, competition with immobilised ligand	1 µM	remaining binding	71%
C#Cc1cccc(Nc2ncnc3cc(OCCOC)c(OCCOC)cc23)c1	cell-free assay	0.5 µM	remaining signal	102%
Cc1c(C(=O)O)cc(-c2ccc(C3CCNCC3)cc2)c2ccc(-c3ccc(C(F)(F)F)cc3)cc12	binding, competition with immobilised ligand	1 µM	remaining binding	100%
O=C(Nc1cnn(-c2csc(C(=O)NC3COC3)c2)c1)Nc1c(F)cccc1Cl	enzyme activity, inhibitor	5 µM	remaining activity	98.8%
O=C(O)c1ccc2c(c1)nc(NCCc1ccccc1)c1ncncc12	enzyme activity, inhibitor, radiometric	1 µM	remaining activity	16%
Cn1c(=O)n(-c2ccc(C(C)(C)C#N)cc2)c2c3cc(-c4cnc5ccccc5c4)ccc3ncc21	enzyme activity, inhibitor	10 µM	remaining activity	102%
O=C(O)c1ccc2c(c1)nc(NCCc1cccc(Cl)c1)c1ccncc12	enzyme activity, inhibitor, radiometric	1 µM	remaining activity	29%
CCOc1cc(-c2nncn2C)ccc1Nc1ncc2cc(C)nc(NCC(C)(C)C)c2n1	enzyme activity, inhibitor, FRET	1 µM	inhibition	< 15%
COc1cccc(CNC(=O)c2nc3scc(COCc4ccc(C(=O)O)cc4)c3c(=O)[nH]2)c1	cell-free assay, competition with immobilised ligand	1 µM	remaining binding	73.7%
O=C(O)c1ccc2c(c1)nc(Nc1ccc(Cl)cc1)c1ncncc12	enzyme activity, inhibitor, radiometric	1 µM	remaining activity	7%
Cc1cc(NC(=O)c2cccc3cc(-c4cccc5[nH]nc(N)c45)ccc23)ccc1F	enzyme activity, inhibitor	0.1 µM	activity vs control	92%
O=C(Nc1cccnn1)N1CC(C/C=C/c2cncc(Oc3ccc(C(F)(F)F)cn3)n2)C1	cell-free assay, competition with immobilised ligand	1 µM	remaining binding	74%
Cc1ccc(Nc2nccc(N(C)c3ccc4c(C)n(C)nc4c3)n2)cc1S(N)(=O)=O	enzyme activity, inhibitor	10 µM	inhibition	20%
COc1cccc(CCNc2nc3cc(C(=O)O)ccc3c3cncnc23)c1	enzyme activity, inhibitor, radiometric	1 µM	remaining activity	27%
NS(=O)(=O)c1cc(NC(=O)Cc2ccccc2)ccc1Oc1cccc(Cl)c1	cell-free assay, competition with immobilised ligand	1 µM	remaining binding	84%
COc1cc(-c2cc(-c3ccc(N4CCNCC4)cc3)cnc2C)cc(OC)c1OC	enzyme activity, inhibitor	0.1 µM	inhibition	1%
Cc1nc(Cc2cccc(C(F)(F)F)c2)sc1-c1ccc(C(N)=O)nc1	cell-free assay, competition with immobilised ligand	1 µM	remaining binding	100%
Nc1ncnc2occ(-c3ccc(NC(=O)Nc4cc(C(F)(F)F)ccc4F)cc3)c12	cell-free assay, inhibitor	20 µM	remaining signal	0.7%
